PMC4878416 (Diabetes, 2016)

Key:
tyrosine kinase TXK = molecular target: T1, tyrosine kinase TXK (Homo sapiens, UniProt P42681); experiment: Human kinome profiling, TXK; format: biochemical; conditions: read-out: remaining activity TXK
T1 sequence (P42681 1-527): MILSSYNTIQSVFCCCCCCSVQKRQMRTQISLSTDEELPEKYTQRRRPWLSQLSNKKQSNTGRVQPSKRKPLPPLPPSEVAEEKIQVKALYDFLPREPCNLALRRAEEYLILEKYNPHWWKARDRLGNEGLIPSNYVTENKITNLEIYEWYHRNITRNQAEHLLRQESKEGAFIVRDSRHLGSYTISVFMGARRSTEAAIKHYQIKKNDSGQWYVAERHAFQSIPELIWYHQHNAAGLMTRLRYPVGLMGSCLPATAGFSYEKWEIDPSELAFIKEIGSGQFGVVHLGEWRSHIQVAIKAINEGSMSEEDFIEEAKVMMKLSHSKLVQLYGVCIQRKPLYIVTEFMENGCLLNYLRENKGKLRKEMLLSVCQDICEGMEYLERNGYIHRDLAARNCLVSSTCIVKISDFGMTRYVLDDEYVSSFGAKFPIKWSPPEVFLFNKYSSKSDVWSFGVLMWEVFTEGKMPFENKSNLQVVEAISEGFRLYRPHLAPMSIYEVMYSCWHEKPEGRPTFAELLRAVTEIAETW
How it was run: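 Human kinases profiled by commercial providers under their standard protocols; ATP within 15 μmol/L of the apparent KM for each enzyme.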

human β-cells = experiment: EdU incorporation proliferation assay in dissociated human islet cells; format: cell-based
How it was run: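 Human islets dissociated in Accutase (5,000 IEQ/mL, 37°C, 20 min), resuspended in CMRL complete medium and seeded at ~30,000 (96-well) or ~15,000 (384-well) cells per well. EdU was present throughout the 6-day treatment, including FK506 cotreatment. Cells were fixed (3% PFA), permeabilised (0.2% Triton X-100) and stained for C-peptide and DAPI. EdU+ β-cells were scored by automated imaging and manually; 4 wells, 9 fields each; mean ± SD; two-tailed t test vs DMSO.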

adenosine kinase = conditions: read-out: IC50 adenosine kinase; cited from earlier work
[1] = system: human islet cells (all cell types); conditions: cited from earlier work
DYRK1A = DYRK1A (Homo sapiens, UniProt Q13627); experiment: Biochemical assay for DYRK1A activity using the purified catalytic domain
[2] = system: p27KIP phosphorylation (S10); experiment: Western blot of p27KIP phosphorylation; format: cell-based, rat; conditions: INS-1E cells, 24 or 48 h, 10 μmol/L harmine or 0.5 μmol/L 5-IT
How it was run: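 Cells were treated after overnight attachment and lysed in RIPA buffer. Western blots were probed for p27KIP S10 phosphorylation, with actin as loading control.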

Question: Which remaining activity at 0.5 µM (tyrosine kinase TXK) does the source give for `Nc1ncnc2nc(-c3ccc(N4CCOCC4)nc3)cc(-c3cccc(Br)c3)c12` [ABT-702, 4-amino-5-(3-bromophenyl)-7-(6-morpholinopyridin-3-yl)pyrido[2,3-d]pyrimidine] here?
Answer: 60%

Question: What about the “effect on EdU incorporation” value (human β-cells; tested up to 20 μmol/L, 6-day treatment) of the same compound?
Answer: no effect

Question: And the IC50 (adenosine kinase)?
Answer: 1.7 nM

Question: For `COC(=O)C1=C(C)NC(C)=C([N+](=O)[O-])C1c1ccccc1C(F)(F)F` (stereo not shown) [Bay K8644], which “cellular proliferation in human islet cell culture” value [1] is on record?
Answer: induces nonspecific cellular proliferation

Question: For `C=CC[C@@H]1/C=C(\C)C[C@H](C)C[C@H](OC)[C@H]2O[C@@](O)(C(=O)C(=O)N3CCCC[C@H]3C(=O)O[C@H](/C(C)=C/[C@@H]3CC[C@@H](O)[C@H](OC)C3)[C@H](C)[C@@H](O)CC1=O)[C@H](C)C[C@@H]2OC` [FK506], which “effect of cotreatment on 5-IT-induced EdU-positive β-cells” value (human β-cells; 1 μmol/L FK506 with 1 μmol/L 5-IT) is on record?
Answer: completely blocked

Question: What about the “effect of cotreatment on harmine-induced EdU-positive β-cells” value (human β-cells; 1 μmol/L FK506 with 10 μmol/L harmine) of the same compound?
Answer: completely blocked

Question: For `COc1ccc2c3c([nH]c2c1)C(C)=NCC3` [harmaline], which “effect on EdU incorporation versus vehicle” value (human β-cells; 6-day treatment) is on record?
Answer: no effect

Question: And the “activity toward DYRK1A” value (DYRK1A)?
Answer: no activity

Question: Which results are given for `COc1ccc2c(c1)[nH]c1c(C)nccc12` [harmine]?
Answer: effect on EdU-positive cells (human β-cells; 5 and 10 μmol/L, 6-day treatment): dose-dependent increase; p27KIP phosphorylation [2]: decrease
